Results taken from PubChem BioAssay.
Activity calls are given as the source filed them.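 The calls were made as follows, unless noted: active = duplicate-averaged activation above buffer control mean plus 5 SD of those controls; inactive = the rest.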

Experiments:
[1] = nonspecific flux increase, KCNQ1-free cells – parental CHO cells, counter-screen for KCNQ1 potentiator project (AID 493006); settings: parental CHO-K1 cells, FluxOR thallium flux, at 10 µM; active compounds read high;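 as to activation: fluorescence ratio of max minus min over baseline after K+ and Tl+ depolarization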
In short: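 Assay system: parental CHO-K1 cells lacking KCNQ1, loaded with FluxOR thallium dye; timing: dye 90 min RT, compound 20 min RT; signal: kinetic thallium-flux fluorescence; repeats: duplicate wells per compound, percent values averaged; benchmarks: buffer and R-L3 controls; reagent: Potassium/thallium depolarization pulse; read-out: fluorescence change ratio scaled 0% buffer, 100% R-L3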

[2] = molecular target: Potassium voltage-gated channel subfamily KQT member 1 (Homo sapiens) (UniProt P51787); assay: enhancement of KCNQ1 channel thallium flux – FluxOR thallium flux, CHO cells, duplicates, confirmation (AID 493007;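 active = potentiation averaged over duplicate wells exceeding buffer-only control mean by more than 3 SD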;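 as to outcome: cells depolarized by a potassium plus thallium sulfate stimulus after compound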); settings: KCNQ1 cell line, FluxOR thallium flux fluorescence, at 10 µM; active compounds read high, % of reference activator effect, buffer zero
In short: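 material = CHO cells stably expressing the KCNQ1 potassium channel | repeats = duplicate wells per compound | measure = percent activation between buffer and R-L3 responses | signal = FluxOR thallium-flux fluorescence, kinetic read | schedule = FluxOR dye loading 90 min, compound exposure 20 min, room temperature | control set = buffer and R-L3 controls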

[3] = molecular target: Potassium voltage-gated channel subfamily KQT member 2 (Rattus norvegicus) (UniProt O88943); assay: KCNQ2 thallium flux enhancement – KCNQ2-CHO-K1 cells, selectivity assay for KCNQ1 potentiator project (AID 493009;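 active = mean duplicate potentiation above the buffer control mean plus 5 SD of buffer wells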;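 also: assay conditions were tuned for KCNQ1 rather than KCNQ2 modulators; signal is max minus min fluorescence divided by baseline after thallium stimulus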); settings: FluxOR thallium flux fluorescence, at 10 µM; active compounds read high, scaled: buffer 0, activator control 100
[4] = molecular target: Potassium voltage-gated channel subfamily KQT member 1 (Homo sapiens) (UniProt P51787); assay: KCNQ1 activators by electrophysiology – IonWorks patch clamp, KCNQ1-CHO cells, orthogonal assay for KCNQ1 potentiator project, confirmation (AID 493184;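 active = current rise at least 3 SD above the untreated control mean in each of two repeat wells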); settings: automated patch clamp current, at 10 µM; active compounds read high
In short: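 Assay system – CHO cells carrying KCNQ1 · Medium – pH 7.4 external bath · Probe or stimulus – depolarizing pulse to +40 mV from -90 mV · Compound dosing – one dose, 10 µM final · Measured by – automated perforated-patch electrophysiology · Measure – % potentiation of steady-state current relative to pre-compound · Repeats – two replicates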

Potassium voltage-gated channel subfamily KQT member 1 (Homo sapiens), sequence (P51787 whole entry, looked up): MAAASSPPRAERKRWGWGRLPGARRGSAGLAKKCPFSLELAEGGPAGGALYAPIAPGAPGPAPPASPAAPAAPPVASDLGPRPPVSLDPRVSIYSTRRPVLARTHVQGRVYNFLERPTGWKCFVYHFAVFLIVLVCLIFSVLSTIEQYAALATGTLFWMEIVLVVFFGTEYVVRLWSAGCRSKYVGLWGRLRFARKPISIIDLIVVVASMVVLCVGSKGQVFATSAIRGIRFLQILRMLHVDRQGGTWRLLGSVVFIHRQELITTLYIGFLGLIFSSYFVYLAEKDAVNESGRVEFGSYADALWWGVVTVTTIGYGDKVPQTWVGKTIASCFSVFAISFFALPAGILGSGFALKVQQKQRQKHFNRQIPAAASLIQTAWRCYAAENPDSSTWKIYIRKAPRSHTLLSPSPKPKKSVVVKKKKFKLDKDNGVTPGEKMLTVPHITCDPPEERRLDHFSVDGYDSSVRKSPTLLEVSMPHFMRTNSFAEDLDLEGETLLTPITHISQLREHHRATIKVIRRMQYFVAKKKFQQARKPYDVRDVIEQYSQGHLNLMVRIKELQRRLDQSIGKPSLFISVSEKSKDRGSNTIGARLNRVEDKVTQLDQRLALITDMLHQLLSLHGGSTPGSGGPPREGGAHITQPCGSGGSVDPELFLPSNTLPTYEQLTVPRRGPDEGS
Potassium voltage-gated channel subfamily KQT member 2 (Rattus norvegicus), sequence (O88943 whole entry, looked up): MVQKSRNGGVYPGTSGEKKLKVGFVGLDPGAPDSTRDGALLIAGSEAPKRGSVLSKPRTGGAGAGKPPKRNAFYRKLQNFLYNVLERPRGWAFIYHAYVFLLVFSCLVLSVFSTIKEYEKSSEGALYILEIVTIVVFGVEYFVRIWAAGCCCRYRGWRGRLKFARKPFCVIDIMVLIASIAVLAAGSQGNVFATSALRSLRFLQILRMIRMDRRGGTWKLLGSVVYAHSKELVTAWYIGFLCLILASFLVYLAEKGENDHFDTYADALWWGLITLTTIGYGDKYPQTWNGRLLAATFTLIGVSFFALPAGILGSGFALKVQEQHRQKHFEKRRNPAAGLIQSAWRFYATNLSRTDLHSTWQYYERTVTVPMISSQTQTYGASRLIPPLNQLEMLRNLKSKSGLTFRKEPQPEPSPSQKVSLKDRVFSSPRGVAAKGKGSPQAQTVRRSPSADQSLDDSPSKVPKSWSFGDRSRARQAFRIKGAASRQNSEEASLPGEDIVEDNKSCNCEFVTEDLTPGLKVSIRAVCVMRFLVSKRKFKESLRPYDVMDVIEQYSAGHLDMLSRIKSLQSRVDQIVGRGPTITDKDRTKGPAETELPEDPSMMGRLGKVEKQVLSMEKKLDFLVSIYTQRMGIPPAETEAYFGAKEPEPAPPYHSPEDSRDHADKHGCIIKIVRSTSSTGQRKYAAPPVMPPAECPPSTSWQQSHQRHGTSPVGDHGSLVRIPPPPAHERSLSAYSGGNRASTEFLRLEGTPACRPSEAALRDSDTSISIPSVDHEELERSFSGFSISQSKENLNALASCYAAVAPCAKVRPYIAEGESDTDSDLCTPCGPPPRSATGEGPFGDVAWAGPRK

Compound | outcome [1] | outcome [2] | outcome [3] | outcome [4] | potentiation [2] | potentiation [3] | activation [1]
CC(OC(=O)CCCNC(=O)c1ccc(Cl)cc1)C(=O)N(C)Cc1ccccc1 (stereo not given) | inactive | inactive | inactive | inactive |  |  | 
CC(NC(=S)NC(=O)c1ccccc1Br)c1ccccc1 (stereo not given) | inactive |  |  | inactive | 84% (active) | 184% (active) | 
COCCn1cnc2c1c(=O)n(CC#N)c(=O)n2Cc1ccccc1 | inactive | inactive | inactive | inactive |  |  | 
Cc1cc(C)nc(NC(=O)/C=C/c2ccccc2Cl)n1 | inactive | inactive | inactive | inactive |  |  | 
S=c1[nH]c2ccc(Cl)cc2s1 |  |  |  | inactive | 228% (active) | 526% (active) | 614% (active)
CCSc1nnc(NC(=O)[C@H](C)NC(=O)c2ccccc2Cl)s1 | inactive | inactive | inactive | inactive |  |  | 
COc1ccc(NS(=O)(=O)c2ccc(N/N=C(\C)c3ccncc3)c([N+](=O)[O-])c2)cc1 | inactive | inactive | inactive | inactive |  |  | 
COc1ccc(OCC(=O)Nc2cccc(C(C)=O)c2)cc1 | inactive | inactive | inactive | inactive |  |  | 
O=S1(=O)Nc2c(ccc3cccnc23)-c2ccccc21 | inactive |  |  | inactive | 21% (active) | 154% (active) | 
O=C(Nc1cc([N+](=O)[O-])ccc1N1CCCC1)c1cccs1 | inactive | inactive | inactive | inactive |  |  | 
COc1cccc2sc(NNC(=O)C3COc4ccccc4O3)nc12 (stereo not given) | inactive | inactive | inactive | inactive |  |  | 
Cn1nnnc1SCC(=O)NCc1ccc2c(c1)OCO2 | inactive | inactive | inactive | inactive |  |  | 
CCOC(=O)c1cc2c(=O)n3ccccc3nc2n(CCCOC)c1=NC(=O)c1ccncc1 | inactive | inactive | inactive | inactive |  |  | 
COC(=O)c1c(NC(=O)c2ccccc2)sc(C(=O)c2ccccc2)c1C | inactive | inactive | inactive | inactive |  |  | 
COc1ccc(Cl)cc1NC(=O)/C=C\C(=O)O | inactive | inactive | inactive | inactive |  |  | 
COc1ccc(C(=O)N2CCC(N3CCN(c4ccccc4)CC3)CC2)cc1 | inactive | inactive | inactive | inactive |  |  | 
O=C(O)CCSc1ncnc2sc(-c3ccccc3)cc12 |  |  |  | inactive | 89.5% (active) | 220% (active) | 180% (active)
COc1cc(OC)cc(C(=O)NC(=S)N(Cc2ccccc2)C(C)C)c1 |  |  |  | inactive | 150% (active) | 380% (active) | 294% (active)
Cc1ccc(-n2c(=S)[nH]c3sc4c(c3c2=O)CCC4)cc1 |  |  |  | inactive | 42.5% (active) | 176% (active) | 158% (active)
Cc1ccc2nc(NC(=S)NC(=O)c3ccco3)sc2c1 |  |  |  | inactive | 138% (active) | 325% (active) | 360% (active)

Compound | outcome [1] | outcome [2] | outcome [3] | outcome [4] | potentiation [2] | potentiation [3] | activation [1]
CCc1nnc(NC(=O)CCC(=O)N2CCN(C3CCCCC3)CC2)s1 | inactive | inactive | inactive | inactive |  |  | 
CCN(CC)S(=O)(=O)c1cccc(C(=O)N[C@H](C(=O)NNC(=O)c2ccccc2)C(C)C)c1 | inactive | inactive | inactive | inactive |  |  | 
COc1cccc(OC)c1C(=O)Nc1cccc(-c2ccc3nncn3n2)c1 | inactive | inactive | inactive | inactive |  |  | 
Cc1cc(C)nc(N(C#N)CC(=O)c2ccccc2)n1 | inactive | inactive | inactive | inactive |  |  | 
CCCCCn1c(=O)c2ccccc2n2c(=S)[nH]nc12 |  |  |  | inactive | 39% (active) | 158% (active) | 152% (active)
Cc1cc(NC(=O)CCC(=O)N(C2CC2)C(C(=O)NC(C)(C)C)c2ccccc2Cl)no1 (stereo not given) | inactive |  | inactive | inactive | 25.5% (active) |  | 
CCN(c1ccccc1)S(=O)(=O)c1ccc(OC)c(OC)c1 |  |  |  | inactive | 150% (active) | 162% (active) | 167% (active)
COc1cc2c(cc1OC)C(C)N(C(=S)NC(=O)c1ccccc1)CC2 (stereo not given) |  | inactive | inactive | inactive |  |  | 141% (active)
C/C(N)=C(/C#N)C(=O)COc1ncnc2ccc(Br)cc12 | inactive | inactive | inactive | inactive |  |  | 
COc1cccc(/C=N/n2c(-c3cccs3)n[nH]c2=S)c1 |  |  |  | inactive | 160% (active) | 265% (active) | 286% (active)
O=C(NC(=S)Nc1ccccc1N1CCCC1)c1ccccc1Br |  |  |  | inactive | 55% (active) | 202% (active) | 179% (active)
COc1cccc2sc(N(CCCN(C)C)C(=O)CCS(=O)(=O)c3ccccc3)nc12 | inactive | inactive | inactive | inactive |  |  | 
COc1cc(C(=O)NC(=S)NC(C)C)cc(OC)c1OC | inactive | inactive | inactive | inactive |  |  | 
COc1ccc2c(c1)cc(C)c1nnc(SCC(=O)N3CCN(C(=O)c4ccco4)CC3)n12 | inactive | inactive | inactive | inactive |  |  | 
CCn1nc(C)c(NC(=O)c2cnn3c(C(F)F)cc(-c4ccccc4)nc23)c1C | inactive | inactive | inactive | inactive |  |  | 
Cc1cccc(NC(=S)NC(=O)c2ccc(Br)o2)c1C | inactive | inactive | inactive | inactive |  |  | 
COc1cc(CN2CCN(c3cccc(Cl)c3)CC2)cc(OC)c1OC | inactive | inactive | inactive | inactive |  |  | 
CCN(C(=O)COC(=O)C(Cc1ccccc1)N1C(=O)c2ccccc2C1=O)C1CCS(=O)(=O)C1 (stereo not given) | inactive | inactive | inactive | inactive |  |  | 
COc1ccc(OCc2cc(C(=O)N(C)CC3CCCCO3)no2)c(Cl)c1 (stereo not given) | inactive |  | inactive | inactive | 17.5% (active) |  | 
OC(c1cc(C(F)(F)F)nc2c(Cl)cc(Cl)cc12)C1CCCCN1 (stereo not given) | inactive | inactive | inactive | inactive |  |  | 

Compound | outcome [1] | outcome [2] | outcome [3] | outcome [4] | potentiation [2] | potentiation [3] | activation [1]
COc1cccc(/C=N/Nc2snc(SC)c2C#N)c1O | inactive | inactive | inactive | inactive |  |  | 
Cc1ccc(C)c(NC(=S)N(Cc2ccco2)C(C)c2cccs2)c1 (stereo not given) | inactive | inactive | inactive | inactive |  |  | 
Cc1cc(SCNC(=O)c2ccccc2)ncn1 | inactive | inactive | inactive | inactive |  |  | 
CCOC(=O)c1sc2ncnc(NCC(c3cccs3)N(C)C)c2c1C (stereo not given) |  |  |  | inactive | 87% (active) | 263% (active) | 255% (active)
CN1C(=O)C2(Oc3ccccc3C3CC(c4ccccc4)=NN32)c2ccccc21 (stereo not given) | inactive | inactive | inactive | inactive |  |  | 
CCc1nnc(SCC(=O)Nc2nnc(C)s2)n1CC1CCCO1 (stereo not given) |  |  |  | inactive | 86.5% (active) | 274% (active) | 278% (active)
Cc1cc(Cl)n2nc(C)c(-c3ccc(Cl)cc3)c2n1 |  |  |  | inactive | 256% (active) | 340% (active) | 216% (active)
Nc1nc(COc2ccccc2C=O)nc(Nc2ccccc2)n1 | inactive | inactive | inactive | inactive |  |  | 
O=c1c(O)c(-c2ccc3c(c2)OCO3)oc2ccccc12 | inactive |  |  | inactive | 41.5% (active) | 162% (active) | 
O=C(NCc1ccco1)c1ccc(=O)oc1 | inactive | inactive | inactive | inactive |  |  | 
c1ccc2[nH]c(-c3ccc4c(c3)OCO4)nc2c1 | inactive | inactive | inactive | inactive |  |  | 
S=c1nn[nH]n1C12CC3CC(CC(C3)C1)C2 |  |  |  | inactive | 51.5% (active) | 210% (active) | 206% (active)
C=C(C)CNC(=S)Nc1nc2c(cc1C(=O)OCC)CCCC2 |  | inactive | inactive | inactive |  |  | 143% (active)
CCCCn1c(N)c(N(CC)C(=O)CSCc2c(C)noc2C)c(=O)[nH]c1=O | inactive | inactive | inactive | inactive |  |  | 
CS(=O)(=O)c1ccc(C(=O)OCc2nnc(-c3ccc(Cl)cc3)o2)cc1[N+](=O)[O-] | inactive |  |  | inactive | 30.5% (active) | 144% (active) | 
C=CCN(CC=C)C(=S)NC(=O)c1ccc(C)c(Br)c1 |  |  |  | inactive | 270% (active) | 688% (active) | 779% (active)
Cc1cc([N+](=O)[O-])ccc1-c1ccc(C2Nc3ccccc3C(=O)N2O)o1 (stereo not given) |  |  |  | inactive | 18.5% (active) | 158% (active) | 174% (active)
C/C(=N/NC(=S)Nc1cccc(C)c1)c1cccc([N+](=O)[O-])c1 | inactive |  | inactive | inactive | 44.5% (active) |  | 
Cc1ccc(-c2cc(C(=O)NCc3ccccn3)c3ccccc3n2)cc1C | inactive | inactive | inactive | inactive |  |  | 
NC(=O)c1nsc(C(=O)N(CC(=O)NC2CCCCC2)c2ccc(Cl)cc2)c1N | inactive | inactive | inactive | inactive |  |  | 
